Data on 9 compounds can be found in ChEMBL document CHEMBL4706568, “Some thermodynamic effects of varying nonpolar surfaces in protein-ligand interactions” (Eur J Med Chem, 2020).

Square brackets hold non-standard residues; d marks the D form. Peptide text beside a SMILES is read from it. * marks the point of attachment. pY = N[C@@H](Cc1ccc(OP(=O)(O)O)cc1)C(=O)O; NHPhenethyl = c1ccc(CCN*)cc1; Ac6c = NC1(C(=O)O)CCCCC1; NHBn = c1ccc(CN*)cc1

In the first test the target is Growth factor receptor-bound protein 2 (Homo sapiens) (UniProt P62993). Kind of test: Binding affinity to Grb2-SH2 domain (53 to 163 residues) (unknown origin) expressed in Escherichia coli assessed as change in gibbs free energy by ITC analysis. The method, boiled down: (§1)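 Grb2 SH2 residues 53–163 expressed in E. coli SG13009 (IPTG induction), purified by phosphotyrosine affinity, Q-Sepharose and size exclusion to isolate monomer. Protein diluted to 65–85 μM, ligand ~1 mM, both in 50 mM HEPES, 150 mM NaCl, pH 7.50. VP-ITC at 25 °C, ~35 injections of 7–9 μL ligand, buffer heats subtracted, n normalized to 1.00; ≥3 runs averaged.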
Sequence of Growth factor receptor-bound protein 2 (Homo sapiens) (P62993 whole entry, looked up, the tested form may be a part): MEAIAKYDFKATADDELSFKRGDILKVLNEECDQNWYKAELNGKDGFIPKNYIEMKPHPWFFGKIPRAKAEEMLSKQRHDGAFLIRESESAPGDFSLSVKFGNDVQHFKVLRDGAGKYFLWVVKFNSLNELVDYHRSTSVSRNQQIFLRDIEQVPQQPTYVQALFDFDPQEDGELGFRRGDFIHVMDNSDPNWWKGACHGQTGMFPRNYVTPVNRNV
For the compound `CC(=O)N[C@@H](Cc1ccc(OP(=O)(O)O)cc1)C(=O)NC1(C(=O)N[C@@H](CC(N)=O)C(=O)NCCCCc2ccccc2)CCCCC1`, the deltaG was -9.8 kcal/mol.
Same read-out and setting: then `CC(=O)N[C@@H](Cc1ccc(OP(=O)(O)O)cc1)C(=O)NC1(C(=O)N[C@@H](CC(N)=O)C(=O)NCCCCCc2ccccc2)CCCCC1`, with -10.2 kcal/mol; and `CC(=O)N[C@@H](Cc1ccc(OP(=O)(O)O)cc1)C(=O)NC1(C(=O)N[C@@H](CC(N)=O)C(=O)NCCCc2c[nH]c3ccccc23)CCCCC1`, with -10.3 kcal/mol; and `CC(=O)N[C@@H](Cc1ccc(OP(=O)(O)O)cc1)C(=O)NC1(C(=O)N[C@@H](CC(N)=O)C(=O)NCc2ccccc2)CCCCC1` (Ac-[pY]-[Ac6c]-Asn-NHBn), with -9.6 kcal/mol.
As for `CC(=O)N[C@@H](Cc1ccc(OP(=O)(O)O)cc1)C(=O)NC1(C(=O)N[C@@H](CC(N)=O)C(=O)NCCCn2ccc3ccccc32)CCCCC1`, the deltaG is -10.1 kcal/mol.
Still for that read-out and setting: the value for `CC(=O)N[C@@H](Cc1ccc(OP(=O)(O)O)cc1)C(=O)NC1(C(=O)N[C@@H](CC(N)=O)C(=O)NCc2cn(C)c3ccccc23)CCCCC1` was -9.5 kcal/mol; that for `CC(=O)N[C@@H](Cc1ccc(OP(=O)(O)O)cc1)C(=O)NC1(C(=O)N[C@@H](CC(N)=O)C(=O)NCCCC2CCCCC2)CCCCC1` was -9.9 kcal/mol.
Take `CC(=O)N[C@@H](Cc1ccc(OP(=O)(O)O)cc1)C(=O)NC1(C(=O)N[C@@H](CC(N)=O)C(=O)NCCc2ccccc2)CCCCC1` (Ac-[pY]-[Ac6c]-Asn-NHPhenethyl): the deltaG is -9.8 kcal/mol.
Turning to `CC(=O)N[C@@H](Cc1ccc(OP(=O)(O)O)cc1)C(=O)NC1(C(=O)N[C@@H](CC(N)=O)C(=O)NCCCc2cn(C)c3ccccc23)CCCCC1`, the deltaG was -10.4 kcal/mol.

The next test has the same target. Kind of test: Binding affinity to Grb2-SH2 domain (53 to 163 residues) (unknown origin) expressed in Escherichia coli assessed as change in entropy by ITC analysis. The method, boiled down: as §1
On to `CC(=O)N[C@@H](Cc1ccc(OP(=O)(O)O)cc1)C(=O)NC1(C(=O)N[C@@H](CC(N)=O)C(=O)NCCCCc2ccccc2)CCCCC1`, for which the -TdeltaS is -2.1 kcal/mol.
On the same count and under the same terms, then `CC(=O)N[C@@H](Cc1ccc(OP(=O)(O)O)cc1)C(=O)NC1(C(=O)N[C@@H](CC(N)=O)C(=O)NCCCCCc2ccccc2)CCCCC1`, with -2.3 kcal/mol; and `CC(=O)N[C@@H](Cc1ccc(OP(=O)(O)O)cc1)C(=O)NC1(C(=O)N[C@@H](CC(N)=O)C(=O)NCCCc2c[nH]c3ccccc23)CCCCC1`, with -1.2 kcal/mol.
On the same count and under the same terms, the value for `CC(=O)N[C@@H](Cc1ccc(OP(=O)(O)O)cc1)C(=O)NC1(C(=O)N[C@@H](CC(N)=O)C(=O)NCc2ccccc2)CCCCC1` (Ac-[pY]-[Ac6c]-Asn-NHBn) was -2.1 kcal/mol; that for `CC(=O)N[C@@H](Cc1ccc(OP(=O)(O)O)cc1)C(=O)NC1(C(=O)N[C@@H](CC(N)=O)C(=O)NCCCn2ccc3ccccc32)CCCCC1` was -1 kcal/mol; that for `CC(=O)N[C@@H](Cc1ccc(OP(=O)(O)O)cc1)C(=O)NC1(C(=O)N[C@@H](CC(N)=O)C(=O)NCc2cn(C)c3ccccc23)CCCCC1` was -2.8 kcal/mol.
With `CC(=O)N[C@@H](Cc1ccc(OP(=O)(O)O)cc1)C(=O)NC1(C(=O)N[C@@H](CC(N)=O)C(=O)NCCCC2CCCCC2)CCCCC1`, the -TdeltaS is -1.9 kcal/mol.
Same read-out and setting: then `CC(=O)N[C@@H](Cc1ccc(OP(=O)(O)O)cc1)C(=O)NC1(C(=O)N[C@@H](CC(N)=O)C(=O)NCCc2ccccc2)CCCCC1` (Ac-[pY]-[Ac6c]-Asn-NHPhenethyl), with -2.1 kcal/mol.
The same measure, in the same setting: the value for `CC(=O)N[C@@H](Cc1ccc(OP(=O)(O)O)cc1)C(=O)NC1(C(=O)N[C@@H](CC(N)=O)C(=O)NCCCc2cn(C)c3ccccc23)CCCCC1` was -0.2 kcal/mol.

For the next test the target is unchanged. Nature of the test: Binding affinity to Grb2-SH2 domain (53 to 163 residues) (unknown origin) expressed in Escherichia coli assessed as change in enthalpy by ITC analysis. The method, boiled down: as §1
Regarding `CC(=O)N[C@@H](Cc1ccc(OP(=O)(O)O)cc1)C(=O)NC1(C(=O)N[C@@H](CC(N)=O)C(=O)NCCCCc2ccccc2)CCCCC1`, the deltaH was -7.7 kcal/mol.
`CC(=O)N[C@@H](Cc1ccc(OP(=O)(O)O)cc1)C(=O)NC1(C(=O)N[C@@H](CC(N)=O)C(=O)NCCCCCc2ccccc2)CCCCC1`: the deltaH is -7.9 kcal/mol.
In the case of `CC(=O)N[C@@H](Cc1ccc(OP(=O)(O)O)cc1)C(=O)NC1(C(=O)N[C@@H](CC(N)=O)C(=O)NCCCc2c[nH]c3ccccc23)CCCCC1`, the deltaH was -9.1 kcal/mol.
Regarding `CC(=O)N[C@@H](Cc1ccc(OP(=O)(O)O)cc1)C(=O)NC1(C(=O)N[C@@H](CC(N)=O)C(=O)NCc2ccccc2)CCCCC1` (Ac-[pY]-[Ac6c]-Asn-NHBn), the deltaH was -7.5 kcal/mol.
Take `CC(=O)N[C@@H](Cc1ccc(OP(=O)(O)O)cc1)C(=O)NC1(C(=O)N[C@@H](CC(N)=O)C(=O)NCCCn2ccc3ccccc32)CCCCC1`: the deltaH was -9.1 kcal/mol.
With `CC(=O)N[C@@H](Cc1ccc(OP(=O)(O)O)cc1)C(=O)NC1(C(=O)N[C@@H](CC(N)=O)C(=O)NCc2cn(C)c3ccccc23)CCCCC1`, the deltaH is -6.7 kcal/mol.
Regarding `CC(=O)N[C@@H](Cc1ccc(OP(=O)(O)O)cc1)C(=O)NC1(C(=O)N[C@@H](CC(N)=O)C(=O)NCCCC2CCCCC2)CCCCC1`, the deltaH was -8 kcal/mol.
In the case of `CC(=O)N[C@@H](Cc1ccc(OP(=O)(O)O)cc1)C(=O)NC1(C(=O)N[C@@H](CC(N)=O)C(=O)NCCc2ccccc2)CCCCC1` (Ac-[pY]-[Ac6c]-Asn-NHPhenethyl), the deltaH was -7.7 kcal/mol.
As for `CC(=O)N[C@@H](Cc1ccc(OP(=O)(O)O)cc1)C(=O)NC1(C(=O)N[C@@H](CC(N)=O)C(=O)NCCCc2cn(C)c3ccccc23)CCCCC1`, the deltaH was -10.2 kcal/mol.

The next test shares this target. Nature of the test: Binding affinity to Grb2-SH2 domain (53 to 163 residues) (unknown origin) expressed in Escherichia coli assessed as association constant by ITC analysis. The method, boiled down:
as §1
For the compound `CC(=O)N[C@@H](Cc1ccc(OP(=O)(O)O)cc1)C(=O)NC1(C(=O)N[C@@H](CC(N)=O)C(=O)NCCCCc2ccccc2)CCCCC1`, the Ka was 1.5 10^7/M.
On the same count and under the same terms, the value for `CC(=O)N[C@@H](Cc1ccc(OP(=O)(O)O)cc1)C(=O)NC1(C(=O)N[C@@H](CC(N)=O)C(=O)NCCCCCc2ccccc2)CCCCC1` was 2.8 10^7/M; that for `CC(=O)N[C@@H](Cc1ccc(OP(=O)(O)O)cc1)C(=O)NC1(C(=O)N[C@@H](CC(N)=O)C(=O)NCCCc2c[nH]c3ccccc23)CCCCC1` was 3.5 10^7/M; that for `CC(=O)N[C@@H](Cc1ccc(OP(=O)(O)O)cc1)C(=O)NC1(C(=O)N[C@@H](CC(N)=O)C(=O)NCc2ccccc2)CCCCC1` (Ac-[pY]-[Ac6c]-Asn-NHBn) was 1.2 10^7/M.
For `CC(=O)N[C@@H](Cc1ccc(OP(=O)(O)O)cc1)C(=O)NC1(C(=O)N[C@@H](CC(N)=O)C(=O)NCCCn2ccc3ccccc32)CCCCC1`, the Ka is 2.7 10^7/M.
`CC(=O)N[C@@H](Cc1ccc(OP(=O)(O)O)cc1)C(=O)NC1(C(=O)N[C@@H](CC(N)=O)C(=O)NCc2cn(C)c3ccccc23)CCCCC1`: the Ka was 1.1 10^7/M.
For `CC(=O)N[C@@H](Cc1ccc(OP(=O)(O)O)cc1)C(=O)NC1(C(=O)N[C@@H](CC(N)=O)C(=O)NCCCC2CCCCC2)CCCCC1`, the Ka is 1.9 10^7/M.
Same read-out and setting: then `CC(=O)N[C@@H](Cc1ccc(OP(=O)(O)O)cc1)C(=O)NC1(C(=O)N[C@@H](CC(N)=O)C(=O)NCCc2ccccc2)CCCCC1` (Ac-[pY]-[Ac6c]-Asn-NHPhenethyl), with 1.5 10^7/M; and `CC(=O)N[C@@H](Cc1ccc(OP(=O)(O)O)cc1)C(=O)NC1(C(=O)N[C@@H](CC(N)=O)C(=O)NCCCc2cn(C)c3ccccc23)CCCCC1`, with 4.9 10^7/M.
